For 3 molecules, Ki, Activity and IC50 results are on record in ChEMBL document CHEMBL4699389, “Design and synthesis of a bivalent probe targeting the putative mu opioid receptor and chemokine receptor CXCR4 heterodimer” (RSC Med Chem, 2020).

Experiment [1] concerns the target T1, Mu-type opioid receptor (Mus musculus, UniProt P42866). The experiment in a line: Displacement of [3H]-NLX from mouse MOR expressed in CHO cells incubated for 1.5 hrs by radioligand binding assay. The class given is cell-based. Background: Displacement assays read how much labelled ligand stays bound in the presence of the test substance.
Experiment [2] addresses Mu-type opioid receptor (Mus musculus) (UniProt P42866). The experiment in a line: Agonist activity at mouse MOR expressed in CHO cells assessed as increase in calcium influx incubated for 15 mins by Fluo-4AM dye based fluorescence assay. Type of experiment: functional, cell-based. In a few lines:
(§1)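 Cells transiently transfected with Gqi5 (Lipofectamine 2000), plated at […] per well and grown to confluence. At 48 h post-transfection, loaded with fluo-4 AM plus probenecid in HBSS-HEPES-Ca-Mg buffer for 45 min. Ligands tested alone at 0.3 nM to 3 μM. Ca²⁺ followed as RFU for 90 s on FlexStation3. Triplicate doses, at least 4 repeats.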

In experiment [3] the target is T2, C-X-C chemokine receptor type 4 (Homo sapiens, UniProt P61073). The experiment in a line: Agonist activity at […] (unknown origin) expressed in HOS cells assessed as increase in calcium influx incubated for 15 mins by Fluo-4AM dye based fluorescence assay. The class given is functional, cell-based. In a few lines:
as §1

Experiment [4] concerns the target T1, Mu-type opioid receptor. The experiment in a line: Antagonist activity at mouse MOR expressed in CHO cells assessed as decrease in DAMGO-induced calcium influx incubated for 15 mins followed by DAMGO stimulation and measured after 90 sec by Fluo-4AM dye based fluorescence assay. Type of experiment: functional, cell-based. Summed up: (§2)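 Gqi5-transfected cells, 48 h post-transfection, loaded with fluo-4 AM/probenecid for 45 min. Pre-incubated 15 min with compound at varying concentrations, then agonist added: SDF-1 for CXCR4-HOS, DAMGO for MOR-CHO. RFU read for 90 s on FlexStation3. IC50 from peak values by non-linear regression. Triplicate doses, at least 4 repeats.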

The target of experiment [5] is T2, C-X-C chemokine receptor type 4. The experiment in a line: Binding affinity to CXCR4 (unknown origin) expressed in CHO cells incubated for 40 mins by immunofluorescence assay. Type of experiment: cell-based. Summed up:
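Trypsinized CHO-CXCR4 cells (5×10⁵ per well) in FACS buffer (0.5% BSA, 0.05% azide in PBS). Incubated 40 min on ice with mouse anti-human CD184 (1:2000) plus graded compound concentrations, then with anti-mouse IgG-FITC (1:1000) for 30 min on ice. IC50 from at least three independent experiments.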

Experiment [6] shares this target. The experiment in a line: Antagonist activity at CXCR4 (unknown origin) expressed in HOS cells assessed as decrease in SDF1-induced calcium influx incubated for 15 mins followed by SDF1 stimulation and measured after 90 sec by Fluo-4AM dye based fluorescence assay. Type of experiment: functional, cell-based. In a few lines: as §2

The source made the active and inactive calls. The calls are words filed in the database; no cut-off is given here.

Broadly, the Ki is the dissociation constant of the complex between target and ligand, obtained from inhibition or displacement. Higher therefore signals lower affinity. Usually IC50 stands for the point on the concentration scale where inhibition reaches its midpoint.

T2 sequence (P61073 whole entry): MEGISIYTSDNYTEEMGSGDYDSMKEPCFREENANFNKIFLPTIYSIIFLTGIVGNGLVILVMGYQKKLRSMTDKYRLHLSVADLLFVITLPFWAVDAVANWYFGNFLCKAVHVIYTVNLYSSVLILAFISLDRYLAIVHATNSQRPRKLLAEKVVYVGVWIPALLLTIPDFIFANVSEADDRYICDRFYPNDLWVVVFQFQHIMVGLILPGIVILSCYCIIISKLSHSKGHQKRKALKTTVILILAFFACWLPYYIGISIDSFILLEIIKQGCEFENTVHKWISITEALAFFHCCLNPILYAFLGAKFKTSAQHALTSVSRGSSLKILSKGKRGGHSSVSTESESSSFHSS
T1 sequence (P42866 whole entry): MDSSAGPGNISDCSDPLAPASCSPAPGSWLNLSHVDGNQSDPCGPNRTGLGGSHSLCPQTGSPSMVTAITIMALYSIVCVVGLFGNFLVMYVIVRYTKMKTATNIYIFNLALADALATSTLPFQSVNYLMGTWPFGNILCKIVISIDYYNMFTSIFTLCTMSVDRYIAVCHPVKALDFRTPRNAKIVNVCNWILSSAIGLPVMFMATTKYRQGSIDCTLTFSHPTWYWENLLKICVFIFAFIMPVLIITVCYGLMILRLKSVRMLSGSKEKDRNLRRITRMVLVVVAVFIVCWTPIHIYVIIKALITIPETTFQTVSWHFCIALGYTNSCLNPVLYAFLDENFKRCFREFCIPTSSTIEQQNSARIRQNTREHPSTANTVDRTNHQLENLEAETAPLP
Sequence of Mu-type opioid receptor (Mus musculus) (P42866 whole entry): as above

Take `CNC(=O)COCC(=O)NCCCCCCNC(=O)COCC(=O)N[C@@H]1CC[C@@]2(O)[C@H]3Cc4ccc(O)c5c4[C@@]2(CCN3CC2CC2)[C@H]1O5`: the inhibition constant (Ki) on Mu-type opioid receptor [1] is 2 nM. Also, the result in experiment [2] and in experiment [3] was inactive. For the same molecule, the IC50 at Mu-type opioid receptor [4] came to 133 nM.

Regarding `CNC(=O)COCC(=O)NCCCCCCNC(=O)COCC(=O)NC[C@H]1CC[C@H](/N=C(/NC2CCCCC2)SCC2=CSC3=NC(C)(C)CN23)CC1`, the IC50 in experiment [5] is 74 µM; in experiment [6], 78.3 µM. Also, the outcome in experiment [3] was inactive.

Regarding `CC1(C)CN2C(CS/C(=N\[C@H]3CC[C@H](CNC(=O)COCC(=O)NCCCCCCNC(=O)COCC(=O)N[C@@H]4CC[C@@]5(O)[C@H]6Cc7ccc(O)c8c7[C@@]5(CCN6CC5CC5)[C@H]4O8)CC3)NC3CCCCC3)=CSC2=N1`, affinity on Mu-type opioid receptor [1] was put at a Ki of 25.4 nM. Moreover, the IC50 amounted to 17.2 µM in experiment [5], 61.9 nM at Mu-type opioid receptor [4] and 3.3 µM in experiment [6]. Further, the outcome in experiment [2] and in experiment [3] was inactive.
